Source: ChEMBL document CHEMBL4270530, “Surmounting the resistance against EGFR inhibitors through the development of thieno[2,3-d]pyrimidine-based dual EGFR/HER2 inhibitors” (Eur J Med Chem, 2018)

Legend:
NCI-H23 = assay: Growth inhibition of human NCI-H23 cells assessed as cell growth at 10 uM incubated for 48 hrs by sulforhodamine B assay relative to control; assay type: functional; conditions: NCI-H23, 48 h, read-out: Activity
In short: (§1)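 NCI-60 one-dose screen run by the NCI Developmental Therapeutics Program at a single 10 µM concentration; growth percent read from the one-dose mean graph.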

HCC 2998 = assay: Growth inhibition of human HCC2998 cells assessed as cell growth at 10 uM incubated for 48 hrs by sulforhodamine B assay relative to control; assay type: functional; conditions: HCC 2998, 48 h, read-out: Activity; in short: as §1
UACC-62 = assay: Growth inhibition of human UACC62 cells assessed as cell growth at 10 uM incubated for 48 hrs by sulforhodamine B assay relative to control; assay type: functional; conditions: UACC-62, 48 h, read-out: Activity
In short: (§2)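 NCI-60 single-dose screen at 10 µM run by the NCI Developmental Therapeutics Program; growth percent read from the one-dose mean graph, with percent inhibition approximated from those growth-percent values.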

SK-MEL-28 = assay: Growth inhibition of human SK-MEL-28 cells assessed as cell growth at 10 uM incubated for 48 hrs by sulforhodamine B assay relative to control; assay type: functional; conditions: SK-MEL-28, 48 h, read-out: Activity; in short: as §1
KM12 = assay: Growth inhibition of human KM12 cells assessed as cell growth at 10 uM incubated for 48 hrs by sulforhodamine B assay relative to control; assay type: functional; conditions: KM12, 48 h, read-out: Activity; in short: as §1
DU-145 = assay: Growth inhibition of human DU145 cells assessed as cell growth at 10 uM incubated for 48 hrs by sulforhodamine B assay relative to control; assay type: functional; conditions: DU-145, 48 h, read-out: Activity; in short: as §1
SF-295 = assay: Growth inhibition of human SF295 cells assessed as cell growth at 10 uM incubated for 48 hrs by sulforhodamine B assay relative to control; assay type: functional; conditions: SF-295, 48 h, read-out: Activity; in short: as §1
HOP-62 = assay: Growth inhibition of human HOP62 cells assessed as cell growth at 10 uM incubated for 48 hrs by sulforhodamine B assay relative to control; assay type: functional; conditions: HOP-62, 48 h, read-out: Activity; in short: as §1
HCT-15 = assay: Growth inhibition of human HCT15 cells assessed as cell growth at 10 uM incubated for 48 hrs by sulforhodamine B assay relative to control; assay type: functional; conditions: HCT-15, 48 h, read-out: Activity; in short: as §1
SK-OV-3 = assay: Growth inhibition of human SKOV3 cells at 10 uM incubated for 48 hrs by sulforhodamine B assay relative to control; assay type: functional; conditions: SK-OV-3, 48 h, read-out: GI; in short: as §1
HL-60(TB) = assay: Growth inhibition of human HL-60(TB) cells assessed as cell growth at 10 uM incubated for 48 hrs by sulforhodamine B assay relative to control; assay type: functional; conditions: HL-60, 48 h, read-out: Activity
In short: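 Single-dose (10 µM) screen across the full NCI-60 panel, run by the NCI Developmental Therapeutics Program. Read-out is growth percent relative to untreated control, taken from the NCI one-dose mean graph.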

NCI/ADR-RES = assay: Growth inhibition of human NCI/ADR-RES cells assessed as cell growth at 10 uM incubated for 48 hrs by sulforhodamine B assay relative to control; assay type: functional; conditions: read-out: Activity; in short: as §1
IGROV-1 = assay: Growth inhibition of human IGROV1 cells at 10 uM incubated for 48 hrs by sulforhodamine B assay relative to control; assay type: functional; conditions: IGROV-1, 48 h, read-out: GI; in short: as §1
MCF7 = assay: Growth inhibition of human MCF7 cells assessed as cell growth at 10 uM incubated for 48 hrs by sulforhodamine B assay relative to control; assay type: functional; conditions: MCF7, 48 h, read-out: Activity; in short: as §1
A-431 = assay: Cytotoxicity against human A431 cells over expressing EGFR assessed as reduction in cell viability after 72 hrs by sulforhodamine B assay; assay type: functional, cell-based; conditions: A-431, 72 h
In short: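 Cells seeded and grown 24 h, then exposed to 0.1% DMSO vehicle or 0.3125-20 μM compound for 72 h. Fixed with ice-cold 50% TCA (1 h, 4 °C), stained with 0.4% SRB 30 min at room temperature, dye solubilized in 10 mM tris base pH 10.5, OD read at 560 nm. Survival fraction = OD treated/OD vehicle; IC50 from triplicates of at least two independent experiments, mean ± SD.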

MDA-MB-435 = assay: Growth inhibition of human MDA-MB-435 cells assessed as cell growth at 10 uM incubated for 48 hrs by sulforhodamine B assay relative to control; assay type: functional; conditions: MDA-MB-435, 48 h, read-out: Activity; in short: as §1
MOLT-4 = assay: Growth inhibition of human MOLT4 cells assessed as cell growth at 10 uM incubated for 48 hrs by sulforhodamine B assay relative to control; assay type: functional; conditions: MOLT-4, 48 h, read-out: Activity; in short: as §1
ACHN = assay: Growth inhibition of human ACHN cells at 10 uM incubated for 48 hrs by sulforhodamine B assay relative to control; assay type: functional; conditions: read-out: GI; in short: as §1
OVCAR-8 = assay: Growth inhibition of human OVCAR8 cells assessed as cell growth at 10 uM incubated for 48 hrs by sulforhodamine B assay relative to control; assay type: functional; conditions: OVCAR-8, 48 h, read-out: Activity; in short: as §1
BT-549 = assay: Growth inhibition of human BT549 cells assessed as cell growth at 10 uM incubated for 48 hrs by sulforhodamine B assay relative to control; assay type: functional; conditions: BT-549, 48 h, read-out: Activity; in short: as §1
SR = assay: Growth inhibition of human SR cells assessed as cell growth at 10 uM incubated for 48 hrs by sulforhodamine B assay relative to control; assay type: functional; conditions: read-out: Activity; in short: as §2
SNB-75 = assay: Growth inhibition of human SNB75 cells assessed as cell growth at 10 uM incubated for 48 hrs by sulforhodamine B assay relative to control; assay type: functional; conditions: SNB-75, 48 h, read-out: Activity; in short: as §2
OVCAR-5 = assay: Growth inhibition of human OVCAR5 cells assessed as cell growth at 10 uM incubated for 48 hrs by sulforhodamine B assay relative to control; assay type: functional; conditions: OVCAR-5, 48 h, read-out: Activity; in short: as §1
NCI-H226 = assay: Growth inhibition of human NCI-H226 cells assessed as cell growth at 10 uM incubated for 48 hrs by sulforhodamine B assay relative to control; assay type: functional; conditions: NCI-H226, 48 h, read-out: Activity; in short: as §1
MDA-MB-231 = assay: Growth inhibition of human MDA-MB-231 cells assessed as cell growth at 10 uM incubated for 48 hrs by sulforhodamine B assay relative to control; assay type: functional; conditions: MDA-MB-231, 48 h, read-out: Activity; in short: as §1
HT-29 = assay: Growth inhibition of human HT-29 cells assessed as cell growth at 10 uM incubated for 48 hrs by sulforhodamine B assay relative to control; assay type: functional; conditions: HT-29, 48 h, read-out: Activity; in short: as §1
HOP-92 = assay: Growth inhibition of human HOP92 cells assessed as cell growth at 10 uM incubated for 48 hrs by sulforhodamine B assay relative to control; assay type: functional; conditions: HOP-92, 48 h, read-out: Activity; in short: as §1

Structure (SMILES): O=[N+]([O-])c1ccc(-c2cc3c(Nc4ccc(OCc5cccc(F)c5)c(Cl)c4)ncnc3s2)cc1
- growth at 10 µM (NCI-H23): 73.1%
- growth at 10 µM (HCC 2998): 97.3%
- growth at 10 µM (UACC-62): 79.1%
- growth at 10 µM (SK-MEL-28): 110%
- growth at 10 µM (KM12): 80%
- growth at 10 µM (DU-145): 82.1%
- growth at 10 µM (SF-295): 69.7%
- growth at 10 µM (HOP-62): 94.7%
- growth at 10 µM (HCT-15): 63.4%
- inhibition of growth at 10 µM (SK-OV-3): 0%
- growth at 10 µM (HL-60(TB)): 79.2%
- growth at 10 µM (NCI/ADR-RES): 80.5%
- inhibition of growth at 10 µM (IGROV-1): 12%
- growth at 10 µM (MCF7): 78.9%
- IC50 (A-431): 11 µM
- growth at 10 µM (MDA-MB-435): 91.9%
- growth at 10 µM (MOLT-4): 65.7%
- inhibition of growth at 10 µM (ACHN): 23%
- growth at 10 µM (OVCAR-8): 70.3%
- growth at 10 µM (BT-549): 103%
- growth at 10 µM (SR): 68.6%
- growth at 10 µM (SNB-75): 98.5%
- growth at 10 µM (OVCAR-5): 101%
- growth at 10 µM (NCI-H226): 86.4%
- growth at 10 µM (MDA-MB-231): 87.8%
- growth at 10 µM (HT-29): 66.9%
- growth at 10 µM (HOP-92): 82.1%

Structure (SMILES): Nc1ccc(-c2cc3c(Nc4ccc(OCc5cccc(F)c5)c(Cl)c4)ncnc3s2)cc1
- growth at 10 µM (NCI-H23): 68.6%
- growth at 10 µM (HCC 2998): 38.6%
- growth at 10 µM (UACC-62): 55.7%
- growth at 10 µM (SK-MEL-28): 39.2%
- growth at 10 µM (KM12): 24%
- growth at 10 µM (DU-145): 36.9%
- growth at 10 µM (SF-295): 47.8%
- growth at 10 µM (HOP-62): 62.3%
- growth at 10 µM (HCT-15): 32.9%
- inhibition of growth at 10 µM (SK-OV-3): 100%
- growth at 10 µM (HL-60(TB)): 48.2%
- growth at 10 µM (NCI/ADR-RES): 50.4%
- inhibition of growth at 10 µM (IGROV-1): 60%
- growth at 10 µM (MCF7): 26.2%
- IC50 (A-431): 9.76 µM
- growth at 10 µM (MDA-MB-435): 43.8%
- growth at 10 µM (MOLT-4): 30%
- inhibition of growth at 10 µM (ACHN): 70%
- growth at 10 µM (OVCAR-8): 63.1%
- growth at 10 µM (BT-549): 61.2%
- growth at 10 µM (SR): 14.5%
- growth at 10 µM (SNB-75): 87.2%
- growth at 10 µM (OVCAR-5): 77.9%
- growth at 10 µM (NCI-H226): 53.5%
- growth at 10 µM (MDA-MB-231): 13.4%
- growth at 10 µM (HT-29): 84.5%
- growth at 10 µM (HOP-92): 45.8%
